Read-outs that look alike come from different tables or passages of the source.
Key:
human β-cell = conditions: ref El Ouaamari et al., 2016; cited from earlier work
Ins+ cells = assay: β-cell regeneration after metronidazole ablation in Tg; assay type: in vivo, zebrafish (Danio rerio); conditions: added to growth medium 4–6 dpf, vs DMSO
Outline: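 Tg(ins:flag-NTR);Tg(tp1:H2BmCherry) zebrafish larvae had β-cells ablated in E3 medium with 10 mM metronidazole, 1% DMSO and 0.2 mM 1-phenyl-2-thiourea from 3 to 4 dpf. From 4 to 6 dpf, larvae were exposed to DMSO or test compound in the medium. Larvae then euthanized, fixed, immunostained with anti-insulin (1:100), imaged and Ins+ cells counted.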

[1] = molecular target: porcine pancreatic elastase (pPE) (Sus scrofa, UniProt P00772); assay: Absorbance-based protease activity assay, pPE; assay type: biochemical
Sequence of porcine pancreatic elastase (pPE) (P00772 27-266): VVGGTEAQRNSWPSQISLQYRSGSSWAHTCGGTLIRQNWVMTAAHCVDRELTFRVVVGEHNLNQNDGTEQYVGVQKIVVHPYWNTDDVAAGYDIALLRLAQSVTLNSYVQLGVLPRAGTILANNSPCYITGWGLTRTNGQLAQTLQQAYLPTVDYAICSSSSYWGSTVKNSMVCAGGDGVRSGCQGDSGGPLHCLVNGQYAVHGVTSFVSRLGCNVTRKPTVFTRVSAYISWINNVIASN
Outline: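 Porcine pancreatic elastase (500 ng) was combined with 15 two-fold dilutions of test compound, starting at 20 μM. Controls were enzyme-free blank wells and enzyme-plus-DMSO wells. After 3 min at 37°C, N-methoxysuccinyl-Ala-Ala-Pro-Val-p-nitroanilide substrate was added. After 2 h at 37°C, absorbance at 405 was read every 15 s for 21 reads (5 min).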

[2] = molecular target: human pancreatic elastase (PE); assay: Absorbance-based protease activity assay, human PE; assay type: biochemical; conditions: read-out: IC50 PE
Outline: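 Human pancreatic elastase (500 ng) mixed with 15 two-fold dilutions of test compound starting at 20 μM. Blank (no-enzyme) and DMSO wells serve as controls. Preincubated 3 min at 37°C, then N-methoxysuccinyl-Ala-Ala-Pro-Val-p-nitroanilide added. After 2 h at 37°C, absorbance read at 405 nm, 21 reads over 5 min. IC50 derived from the dilution series.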

[3] = molecular target: T1, human neutrophil elastase (NE) (Homo sapiens, UniProt P08246); assay: Absorbance-based protease activity assay, human NE; assay type: biochemical
T1 sequence (P08246 30-267): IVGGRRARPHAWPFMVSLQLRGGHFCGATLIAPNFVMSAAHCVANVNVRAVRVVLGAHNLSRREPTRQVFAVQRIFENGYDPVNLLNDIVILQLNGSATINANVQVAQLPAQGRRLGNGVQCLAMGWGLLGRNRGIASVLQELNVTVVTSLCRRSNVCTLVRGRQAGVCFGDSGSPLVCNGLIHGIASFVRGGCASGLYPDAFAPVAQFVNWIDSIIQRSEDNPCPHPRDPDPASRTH

[4] = system: primary human β-cell cultures; assay: Viability assay in dispersed human islet cells; assay type: cell-based
Outline: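 Human islets dispersed with TrypLE for 30 min at 37°C, neutralized with FBS, seeded on ECM/fibronectin and left overnight. Pretreated 24 h with water or FSLLRY-NH2 plus EdU 10 μM, then 24 h with vehicles or compounds plus EdU 10 μM. β-cells labelled with DA-ZP1; EdU Click-iT Alexa 647 and APC Annexin V. ≥4000 live (Zombie NIR-negative) cells counted by flow cytometry.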

[5] = system: transplanted human islets; assay type: in vivo, NSG mice; conditions: 4 weeks
Outline: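 Male 8–10-week NSG mice received 1000 hand-picked human islet equivalents under the kidney capsule. After engraftment, vehicle (DMSO) or test compound was given by osmotic pump for 28 days. Grafts fixed overnight at 4°C in zinc formalin and cut as 5-μm paraffin serial sections. Sections co-stained for Ki67 or pHH3 with insulin and DAPI; cell death by TUNEL.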

HFD mice = assay: High-fat diet insulin-resistant mice, osmotic pump treatment; assay type: in vivo, C57BL6/J mice
Outline: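 Male C57BL6/J mice, obtained at 4 weeks old, kept on low-fat or high-fat diet for 24 weeks. From week 20, weight-matched animals received vehicle (DMSO) or test compound at 30 or 300 μg/kg/day for 28 days by subcutaneous osmotic pump; low-fat mice got vehicle. GTT, ITT and in vivo GSIS at weeks 0 and 4; insulin by ELISA. Pancreas sections used for immunofluorescent β-cell proliferation and mass.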

[6] = system: HCV-infected individuals with diabetes; conditions: ref Davis et al., 2017; Tallón de Lara et al., 2014; cited from earlier work
human β-cells = assay: Proliferation; assay type: cell-based; conditions: 24 h, non-diabetic human islets
human islets [7] = assay: Phospho-antibody microarray; assay type: cell-based; conditions: 30 min
Outline: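 Human islets cultured overnight in Miami Media #1A at 37°C, 5% CO2. 200 hand-picked islet equivalents collected after 10- or 30-min stimulation and processed for the phospho-antibody array.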

EndoC-βH1 cells [8] = assay: Phospho-PAK1 Western Blotting; assay type: cell-based, human
Outline: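 EndoC-βH1 cells transfected with scramble oligo or siFAK, or with empty vector or C-terminal 3X FLAG-tagged PTK2 cDNA (lipofectamine). Cells starved overnight in growth medium with 2.8 mM glucose, then stimulated in 2.8 mM glucose plus 0.1% BSA with PBS or PE ± test compound. siFAK cells treated 30 min. RIPA lysates with protease/phosphatase inhibitors, BCA assay, immunoblot for PAK1 S144 and total PAK1.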

EndoC-βH1 cells [9] = assay: Phospho-ERK1/2 Western Blotting; assay type: cell-based, human; conditions: PE +/− telaprevir for 30 min
EndoC-βH1 cells [10] = assay: Brillouin microscopy of cell stiffness; assay type: cell-based, human; conditions: PE 250 ng/ml, or PE + telaprevir (750 nm), 24 hr
Outline: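 After 24 hr incubation, stiffness of 12 cells per condition mapped by confocal Brillouin microscopy: 780 nm single-frequency laser, virtually imaged phase array spectrometer, non-contact longitudinal mechanical read-out.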

EndoC-βH3 cells = assay: Viability assays; assay type: cell-based, human
Outline: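 EndoC-βH3 cells exposed to 1 μM tamoxifen for 21 days, then 14 days wash-out. Starved overnight in 2.8 mM glucose medium and stimulated in 2.8 mM glucose with 0.1% BSA. Cells then trypsinized and labelled with EdU 5 μM for 3 h at 37°C, plus Annexin V. Up to 10,000 cells counted by flow cytometry. Caspase-3 activity measured colorimetrically at 405 nm.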

human islets [11] = assay: Western Blotting of phosphoproteins in human islets; assay type: cell-based; conditions: telaprevir 1.5 or 150 μM for 30 min
Outline: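 Human islets cultured overnight in Miami Media #1A at 37°C, 5% CO2, then exposed to test compound for 30 min. RIPA lysates with protease and phosphatase inhibitors, protein by BCA, immunoblotted with phospho-specific and total antibodies.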

EndoC-βH1 cells [12] = assay: Static glucose-stimulated insulin secretion assay; assay type: cell-based, human
Outline: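 EndoC-βH1 cells kept overnight in 2.8 mM glucose DMEM growth medium with vehicles (PBS, DMSO), PE 500 ng/ml and/or test compound 1.5 μM. Preincubated 1 hr in KRB (NaCl 115, NaHCO3 24, KCl 5, MgCl2 1, CaCl2 1, HEPES 10 mM; 0.2% BSA) at 2.8 mM glucose. Then 1 hr in KRB at 2.8 or 11.1 mM glucose with PE ± test compound. DNA content measured.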

human cathepsin G = molecular target: T2, human cathepsin G (Homo sapiens, UniProt P08311); assay: Absorbance-based protease activity assay, human cathepsin G; assay type: biochemical
T2 sequence (P08311 21-255): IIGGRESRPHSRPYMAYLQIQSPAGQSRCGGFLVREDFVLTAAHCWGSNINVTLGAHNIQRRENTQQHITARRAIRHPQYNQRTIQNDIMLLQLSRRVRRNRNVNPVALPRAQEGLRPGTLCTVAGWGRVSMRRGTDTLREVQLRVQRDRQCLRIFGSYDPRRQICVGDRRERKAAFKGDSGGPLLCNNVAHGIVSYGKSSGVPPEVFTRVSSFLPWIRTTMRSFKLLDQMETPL
Outline: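 Human cathepsin G (500 ng) combined with 15 two-fold dilutions of test compound from 20 μM; blank and DMSO wells included. After 3 min at 37°C, succinyl-Ala-Ala-Pro-Phe-p-nitroanilide substrate added and absorbance at 405 nm read immediately, 21 reads over 5 min.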

[13] = telaprevir HD 300 μg/kg/day, osmotic pumps

Molecule: CC(C)[C@@H]1C(=O)N(S(C)(=O)=O)[C@@H]2CCN(C(=O)/C=C/CN3CCCCC3)[C@H]21.Cl [GW311616A]
- human β-cell proliferation (human β-cell): enhance human β-cell proliferation

Molecule: CC(C)(C)C(=O)Oc1ccc(S(=O)(=O)Nc2ccccc2C(=O)NCC(=O)O)cc1 [sivelestat]
- Ins+ cells after β-cell ablation (Ins+ cells): trend towards an increase
- human β-cell proliferation (human β-cell): enhance human β-cell proliferation
- IC50 [1]: 2000 nM
- IC50 [2]: 2300 nM

Molecule: C[C@@H](O)[C@H]1C(=O)N2C(C(=O)O)=C(SC3CN(C4=NCCS4)C3)[C@H](C)[C@H]12 [tebipenem]
- IC50 [1]: 107000 nM
- IC50 [3]: 33600 nM
- IC50 [2]: 3600 nM

Molecule: CCC[C@H](NC(=O)[C@@H]1[C@H]2CCC[C@H]2CN1C(=O)[C@@H](NC(=O)[C@@H](NC(=O)c1cnccn1)C1CCCCC1)C(C)(C)C)C(=O)C(=O)NC1CC1 [telaprevir]
- β-cell viability (EdU+/Annexin V+ in DA-ZP1+ cells) ([4]; PE +/− telaprevir for 24 h): significantly improved β-cell survival
- blood glucose (random-fed or fasting) levels, body weight, glucose sensitivity or human C-peptide levels ([5]; 30 or 300 μg/kg/day, vs vehicle): did not observe differences between groups
- Ki67+ β-cells in human grafts [5, 13]: increase
- TUNEL+ β-cells in human grafts [5, 13]: decrease
- insulin sensitivity or GSIS (HFD mice; 4-week time point, vs HFD vehicle): did not affect
- glucose tolerance (HFD mice; high dose 300 μg/kg/day, week 4, vs HFD vehicle): improvement in glucose tolerance
- random-fed blood glucose levels or body weights (HFD mice; telaprevir 30 or 300 μg/kg/day vs HFD vehicle): did not exhibit differences
- area under the curve during GTT (HFD mice; telaprevir HD 300 μg/kg/day): statistically similar to the LFD vehicle group, although not significantly different from vehicle-HFD mice
- β-cell mass (HFD mice; telaprevir HD 300 μg/kg/day vs HFD vehicle): significantly higher β-cell mass
- 4 h fasting C-peptide and fasting blood glucose (HFD mice; telaprevir HD, after 4-week treatment compared to week 0): lowered
- β-cell mass (HFD mice; telaprevir LD 30 μg/kg/day vs HFD vehicle): comparable
- β-cell size (HFD mice; telaprevir LD and HD vs HFD vehicle): slightly lower β-cell size
- HbA1C levels [6]: reduce
- circulating C-peptide [6]: increase
- proliferation of other islet cell types, including α-cells and δ-cells (human β-cells): did not significantly stimulate proliferation
- β-cell apoptosis (TUNEL) (human β-cells; telaprevir at 100 μg/ml): significantly reducing apoptosis
- β-cell proliferation (Ki67 or pHH3), increase compared to control (human β-cells; telaprevir at 100 μg/ml): ~ 3 fold
- protease-activated receptor (PARs) signaling cascade (human islets [7]): significantly modulated
- Ins+ cells after β-cell ablation (Ins+ cells): significant increase
- phospho-PAK1 levels in scramble cells (EndoC-βH1 cells [8]; 30 min, PE vs PBS, or PE + telaprevir at high dose vs PE alone): significantly increasing phosphorylation of PAK1
- phosphorylated PAK1 in siFAK cells (EndoC-βH1 cells [8]; PE + telaprevir vs PE-treated siFAK samples, 30 min): significantly decreased
- phospho-PAK1 levels in EV (empty vector) cells (EndoC-βH1 cells [8]; PE, or PE + telaprevir): restored
- IC50 ([1]; read-out: IC50 pPE): 40.2 nM
- phospho-ERK1/2 levels (EndoC-βH1 cells [9]): significantly increased phospho-ERK1/2 levels
- Brillouin frequency shift (stiffness) (EndoC-βH1 cells [10]): completely reverse these effects
- IC50 [3]: 3600 nM
- concentrations that partially inhibit human NE activity [3]: > 10 µM
- regeneration levels and survival of siFAK FSLLRY-treated cells (EndoC-βH3 cells; PE + telaprevir): restored
- proliferation/apoptosis ratio (β-cell viability) in scramble cells (EndoC-βH3 cells; tamoxifen-treated EndoC-βH3, PE, or PE + telaprevir): boosted β-cell viability levels even higher than control cells
- phosphorylation levels of PAK1, PTK2B and ERK1/2 (human islets [11]): up-regulated
- glucose responsiveness (GSIS) in cells treated with PE (EndoC-βH1 cells [12]; PE 500 ng/ml + telaprevir 1.5 μM): restore glucose responsiveness
- β-cell function (GSIS) in the absence of PE (EndoC-βH1 cells [12]; telaprevir 1.5 μM alone): maintained normal function
- inhibition of human cathepsin G (human cathepsin G): virtually no effect
- IC50 [2]: 15.8 nM

Molecule: FSLLRY-NH2
- capacity of telaprevir to counteract the detrimental effects of PE in FSLLRY-NH2 treated cells ([4]; FSLLRY-NH2 pre-incubation, PE + telaprevir 24 h): impaired

B1: SerpinB1: endogenous protease (elastase) inhibitor derived from the liver that promotes human β-cell proliferation (protein, UniProt P30740 1-379, looked up)
Leukocyte elastase inhibitor: MEQLSSANTRFALDLFLALSENNPAGNIFISPFSISSAMAMVFLGTRGNTAAQLSKTFHFNTVEEVHSRFQSLNADINKRGASYILKLANRLYGEKTYNFLPEFLVSTQKTYGADLASVDFQHASEDARKTINQWVKGQTEGKIPELLASGMVDNMTKLVLVNAIYFKGNWKDKFMKEATTNAPFRLNKKDRKTVKMMYQKKKFAYGYIEDLKCRVLELPYQGEELSMVILLPDDIEDESTGLKKIEEQLTLEKLHEWTKPENLDFIEVNVSLPRFKLEESYTLNSDLARLGVQDLFNSSKADLSGMSGARDIFISKIVHKSFVEVNEEGTEAAAATAGIATFCMLMPEENFTADHPFLFFIRHNSSGSILFLGRFSSP
- human β-cell proliferation (human β-cell): promotes human β-cell proliferation

From publication PMC10834355 (Cell metabolism, 2023)
